Consider 22 compounds from ChEMBL document CHEMBL1649207, “Role of porins in the susceptibility of Mycobacterium smegmatis and Mycobacterium chelonae to aldehyde-based disinfectants and drugs” (2009).

The term MIC denotes the smallest concentration in the dilution series that meets the test's criterion for growth inhibition. A higher MIC goes with a less susceptible organism.

Values after ≈ are worked out from the molar mass of the structure shown. Active and inactive are the calls of the source.

The test system of assay [1] is Mycobacteroides chelonae. In words: Antimicrobial activity against Mycobacterium chelonae ATCC 35752 by resazurine microtiter assay. In kind it is functional. The method in brief:
(§1)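 Colorimetric resazurin microtiter MIC assay in 7H9-oleic acid-albumin-dextrose-catalase broth at 30°C, with well-dispersed bacteria. Growth was also checked by visual scanning to confirm the readings. At least three repeats on independent culture batches.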
Background: The colour change of resazurin is a common sign of viable cells or microbes.

Assay [2] concerns Mycobacteroides chelonae. The experiment in a line: Antimicrobial activity against Mycobacterium chelonae ATCC 35752 harboring pZS01 carrying mspA gene by resazurine microtiter assay. Format: functional.
Assay [3] deals with Mycobacteroides chelonae. In words: Antimicrobial activity against Mycobacterium chelonae 9917 by resazurine microtiter assay. In kind it is functional. The method in brief: as §1
Assay [4] deals with Mycobacteroides chelonae. In words: Antimicrobial activity against Mycobacterium chelonae 9917 harboring pZS01 carrying mspA gene by resazurine microtiter assay. Format: functional.
The test system of assay [5] is Mycolicibacterium smegmatis. The experiment in a line: Antimicrobial activity against MspA-deficient Mycobacterium smegmatis str. MC2 155. In kind it is functional, organism-based.
The subject of assay [6] is Mycolicibacterium smegmatis. In words: Antimicrobial activity against Mycobacterium smegmatis str. MC2 155 harboring embB mutant gene. In kind it is functional, organism-based.
In assay [7] the test system is Mycolicibacterium smegmatis. The experiment in a line: Antimicrobial activity against Lsr2-deficient Mycobacterium smegmatis str. MC2 155. Format: functional, organism-based.
The test system of assay [8] is Mycolicibacterium smegmatis. In words: Antimicrobial activity against Mycobacterium smegmatis str. MC2 155 deficient in mycothiol biosynthesis. In kind it is functional, organism-based.
In assay [9] the test system is Mycolicibacterium smegmatis. In words: Antimicrobial activity against MspA- and MspC-deficient Mycobacterium smegmatis str. MC2 155. In kind it is functional, organism-based.
Assay [10] relates to Mycolicibacterium smegmatis. In words: Antimicrobial activity against Mycobacterium smegmatis str. MC2 155 deficient in glycopeptidolipid biosynthesis. In kind it is functional, organism-based.
Assay [11] deals with Mycolicibacterium smegmatis. In words: Antimicrobial activity against Mycobacterium smegmatis str. MC2 155 deficient in production of lipomannan and produces truncated lipoarabinomannan. In kind it is functional, organism-based.
Assay [12] has as its system Mycolicibacterium smegmatis. In words: Antimicrobial activity against Mycobacterium smegmatis str. MC2 155 deficient in production of lipomannan and lipoarabinomannan. In kind it is functional, organism-based.
Assay [13] has as its system Mycolicibacterium smegmatis. The experiment in a line: Antimicrobial activity against Mycobacterium smegmatis str. MC2 155 deficient in production of polar phosphatidylinositol mannoside. Format: functional, organism-based.
Assay [14] relates to Mycolicibacterium smegmatis. The experiment in a line: Antimicrobial activity against Mycobacterium smegmatis str. MC2 155 harboring embA mutant gene. Format: functional, organism-based.
The mark [15] stands for this setting: Mycobacteroides chelonae, 9917, Urine.

With `O=C(O)c1cn(C2CC2)c2cc(N3CCNCC3)c(F)cc2c1=O` [CIPROFLOXACIN], the MIC in the assay with Mycobacteroides chelonae [1] came out at 1.5 µg/mL (≈ 4.53 µM); with Mycobacteroides chelonae [2] (ATCC 35752, Urine), 2.5 µg/mL (≈ 7.54 µM); against Mycobacteroides chelonae [3] it was 5 µg/mL (≈ 15.1 µM); with Mycobacteroides chelonae [4] (setting [15]) it was 1 µg/mL (≈ 3.02 µM).

For `NC[C@H]1O[C@H](O[C@H]2[C@H](O)[C@@H](O[C@H]3O[C@H](CO)[C@@H](O)[C@H](N)[C@H]3O)[C@H](N)C[C@@H]2N)[C@H](O)[C@@H](O)[C@@H]1O` [KANAMYCIN], the MIC came out at 50 µg/mL (≈ 103 µM) in the assay on Mycobacteroides chelonae [1] and 10 µg/mL (≈ 20.6 µM) in the assay with Mycobacteroides chelonae [3].

Regarding `CC[C@@H](CO)NCCN[C@@H](CC)CO` [ETHAMBUTOL], the MIC in the assay on Mycobacteroides chelonae [1] is above 500 µg/mL; against Mycobacteroides chelonae [2] (ATCC 35752, Urine), 25 µg/mL (≈ 122 µM); in the assay on Mycobacteroides chelonae [3], above 500 µg/mL; with Mycobacteroides chelonae [4] (setting [15]) it was 250 µg/mL (≈ 1220 µM).

In the case of `O=C(N[C@H](CO)[C@H](O)c1ccc([N+](=O)[O-])cc1)C(Cl)Cl` [CHLORAMPHENICOL], the MIC against Mycobacteroides chelonae [1] is above 500 µg/mL; with Mycobacteroides chelonae [2] (ATCC 35752, Urine), 50 µg/mL (≈ 155 µM); in the assay on Mycobacteroides chelonae [3], above 500 µg/mL; in the assay with Mycobacteroides chelonae [4] (setting [15]), 50 µg/mL (≈ 155 µM).

As for `CO[C@H]1/C=C/O[C@@]2(C)Oc3c(C)c(O)c4c(O)c(c(/C=N/N5CCN(C)CC5)c(O)c4c3C2=O)NC(=O)/C(C)=C\C=C\[C@H](C)[C@H](O)[C@@H](C)[C@@H](O)[C@@H](C)[C@H](OC(C)=O)[C@@H]1C` [RIFAMPIN], the MIC in the assay on Mycobacteroides chelonae [1] was 25 µg/mL (≈ 30.4 µM); against Mycobacteroides chelonae [2] (ATCC 35752, Urine) it was 5 µg/mL (≈ 6.08 µM); against Mycobacteroides chelonae [3] it was above 500 µg/mL; in the assay with Mycobacteroides chelonae [4] (setting [15]), 100 µg/mL (≈ 122 µM).

Turning to `O=CCCCC=O`, the outcome in assay [5], in [7], in assay [8], in assay [9], in assay [10] and in assay [12] was inactive. Besides, in assay [13], the outcome was inactive. Besides, the outcome (in [6]; in the assay on Mycobacteroides chelonae [2] (Urine); in [11]; with Mycobacteroides chelonae [4] (Urine); in assay [14]) was Active.

As to `O=Cc1ccccc1C=O`, the outcome in the assay on Mycobacteroides chelonae [2] (Urine) and in the assay on Mycobacteroides chelonae [4] (Urine) was Active.

Turning to `CC1(C)S[C@@H]2[C@H](NC(=O)[C@H](N)c3ccccc3)C(=O)N2[C@H]1C(=O)O` [AMPICILLIN], the MIC against Mycobacteroides chelonae [1] and against Mycobacteroides chelonae [3] was above 500 µg/mL each time.

Regarding `CN[C@@H]1C[C@H](N)[C@@H](O)[C@H](O[C@H]2O[C@H](CO)[C@H](O)[C@@H]3O[C@@]4(O[C@@H]23)O[C@H]([C@H](N)CO)[C@H](O)[C@H](O)[C@H]4O)[C@H]1O` [HYGROMYCIN], the MIC in the assay with Mycobacteroides chelonae [1] and with Mycobacteroides chelonae [3] was above 500 µg/mL throughout.

Consider `CN[C@@H]1[C@H](O[C@H]2[C@H](O[C@H]3[C@H](O)[C@@H](O)[C@H](N=C(N)N)[C@@H](O)[C@@H]3N=C(N)N)O[C@@H](C)[C@]2(O)C=O)O[C@@H](CO)[C@H](O)[C@H]1O` [STREPTOMYCIN], for which the MIC in the assay with Mycobacteroides chelonae [1] was 200 µg/mL (≈ 344 µM); in the assay on Mycobacteroides chelonae [2] (ATCC 35752, Urine), 250 µg/mL (≈ 430 µM); in the assay with Mycobacteroides chelonae [3], 10 µg/mL (≈ 17.2 µM); with Mycobacteroides chelonae [4] (setting [15]) it was 10 µg/mL (≈ 17.2 µM).

With `CC[C@H]1OC(=O)[C@H](C)[C@@H](O[C@H]2C[C@@](C)(OC)[C@@H](O)[C@H](C)O2)[C@H](C)[C@@H](O[C@@H]2O[C@H](C)C[C@H](N(C)C)[C@H]2O)[C@](C)(O)C[C@@H](C)CN(C)[C@H](C)[C@@H](O)[C@]1(C)O` [AZITHROMYCIN], the minimum inhibitory concentration (MIC) in the assay with Mycobacteroides chelonae [1] is 500 µg/mL (≈ 668 µM); in the assay with Mycobacteroides chelonae [2] (ATCC 35752, Urine), 500 µg/mL (≈ 668 µM); against Mycobacteroides chelonae [3], 500 µg/mL (≈ 668 µM); with Mycobacteroides chelonae [4] (setting [15]), 500 µg/mL (≈ 668 µM).

Consider `CC[C@H]1OC(=O)[C@H](C)[C@@H](O[C@H]2C[C@@](C)(OC)[C@@H](O)[C@H](C)O2)[C@H](C)[C@@H](O[C@@H]2O[C@H](C)C[C@H](N(C)C)[C@H]2O)[C@](C)(O)C[C@@H](C)C(=O)[C@H](C)[C@@H](O)[C@]1(C)O` [ERYTHROMYCIN], for which the MIC with Mycobacteroides chelonae [1] came out at 20 µg/mL (≈ 27.3 µM); against Mycobacteroides chelonae [2] (ATCC 35752, Urine) it was 0.25 µg/mL (≈ 0.341 µM); against Mycobacteroides chelonae [3], 500 µg/mL (≈ 681 µM); against Mycobacteroides chelonae [4] (setting [15]), 1 µg/mL (≈ 1.36 µM).

Turning to `CC(=O)NC[C@H]1CN(c2ccc(N3CCOCC3)c(F)c2)C(=O)O1` [LINEZOLID], the MIC is 25 µg/mL (≈ 74.1 µM) against Mycobacteroides chelonae [1]; 5 µg/mL (≈ 14.8 µM) against Mycobacteroides chelonae [2] (ATCC 35752, Urine); 100 µg/mL (≈ 296 µM) in the assay with Mycobacteroides chelonae [3]; 1 µg/mL (≈ 2.96 µM) against Mycobacteroides chelonae [4] (setting [15]).

Take `CCc1cc(C(N)=S)ccn1` [ETHIONAMIDE]: the MIC in the assay with Mycobacteroides chelonae [1] is above 400 µg/mL; in the assay with Mycobacteroides chelonae [2] (ATCC 35752, Urine), 50 µg/mL (≈ 301 µM); against Mycobacteroides chelonae [3], above 400 µg/mL; in the assay with Mycobacteroides chelonae [4] (setting [15]), 50 µg/mL (≈ 301 µM).

Turning to `NNC(=O)c1ccncc1` [ISONIAZID], the MIC against Mycobacteroides chelonae [1] and in the assay with Mycobacteroides chelonae [3] was above 400 µg/mL each time.

With `CC[C@H]1OC(=O)[C@H](C)[C@@H](O[C@H]2C[C@@](C)(OC)[C@@H](O)[C@H](C)O2)[C@H](C)[C@@H](O[C@@H]2O[C@H](C)C[C@H](N(C)C)[C@H]2O)[C@](C)(OC)C[C@@H](C)C(=O)[C@H](C)[C@@H](O)[C@]1(C)O` [CLARITHROMYCIN], the MIC is 25 µg/mL (≈ 33.4 µM) against Mycobacteroides chelonae [1]; 50 µg/mL (≈ 66.8 µM) against Mycobacteroides chelonae [2] (ATCC 35752, Urine); above 250 µg/mL in the assay on Mycobacteroides chelonae [3]; 25 µg/mL (≈ 33.4 µM) against Mycobacteroides chelonae [4] (setting [15]).

For the compound `NC[C@H]1O[C@H](O[C@H]2[C@H](O)[C@@H](O[C@H]3O[C@H](CO)[C@@H](O)[C@H](N)[C@H]3O)[C@H](N)C[C@@H]2N)[C@H](N)C[C@@H]1O` [TOBRAMYCIN], the MIC with Mycobacteroides chelonae [1] and against Mycobacteroides chelonae [3] was 25 µg/mL (≈ 53.5 µM) throughout.

Regarding `CN(C)[C@@H]1C(O)=C(C(N)=O)C(=O)[C@@]2(O)C(O)=C3C(=O)c4c(O)cccc4[C@@](C)(O)[C@H]3C[C@@H]12` [TETRACYCLINE], the minimum inhibitory concentration (MIC) in the assay with Mycobacteroides chelonae [1] was 50 µg/mL (≈ 113 µM); with Mycobacteroides chelonae [2] (ATCC 35752, Urine), 5 µg/mL (≈ 11.3 µM); against Mycobacteroides chelonae [3] it was above 500 µg/mL; against Mycobacteroides chelonae [4] (setting [15]) it was 25 µg/mL (≈ 56.3 µM).

`CCn1cc(C(=O)O)c(=O)c2cc(F)c(N3CCNCC3)cc21` [NORFLOXACIN]: the minimal inhibitory concentration (MIC) against Mycobacteroides chelonae [1] and against Mycobacteroides chelonae [3] was 5 µg/mL (≈ 15.7 µM) each time.

For the compound GENTAMICIN, the MIC was determined as 7.5 µg/mL against Mycobacteroides chelonae [1], 7.5 µg/mL against Mycobacteroides chelonae [2] (Urine), 15 µg/mL in the assay on Mycobacteroides chelonae [3] and 20 µg/mL against Mycobacteroides chelonae [4] (Urine).

With `NC(=O)c1cnccn1` [PYRAZINAMIDE], the minimal inhibitory concentration (MIC) against Mycobacteroides chelonae [1] and in the assay with Mycobacteroides chelonae [3] was above 500 µg/mL throughout.

As for `CN[C@H](CC(C)C)C(=O)N[C@H]1C(=O)N[C@@H](CC(N)=O)C(=O)N[C@H]2C(=O)N[C@H]3C(=O)N[C@H](C(=O)N[C@H](C(=O)O)c4cc(O)cc(O)c4-c4cc3ccc4O)[C@H](O)c3ccc(c(Cl)c3)Oc3cc2cc(c3O[C@@H]2O[C@H](CO)[C@@H](O)[C@H](O)[C@H]2O[C@H]2C[C@](C)(N)[C@H](O)[C@H](C)O2)Oc2ccc(cc2Cl)[C@H]1O` [VANCOMYCIN], the MIC with Mycobacteroides chelonae [1] is 5 µg/mL (≈ 3.45 µM); in the assay with Mycobacteroides chelonae [2] (ATCC 35752, Urine) it was 5 µg/mL (≈ 3.45 µM); in the assay with Mycobacteroides chelonae [3] it was above 500 µg/mL; in the assay with Mycobacteroides chelonae [4] (setting [15]), 25 µg/mL (≈ 17.3 µM).
